# TRPC6 act: activates the mouse TRPC6 cation channel; HEK293-TRPC6 membrane potential dye fluorescence; active compounds read high; B-score at 10 µM; 310,000 tested, 0.13% active;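 active means B-score of the integrated fluorescence ratio above library mean plus 3 SD, and starting fluorescence ratio within library mean plus 5 SD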;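 further: higher score means more depolarization so channel activation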
# TRPC4 act: TRPC4 (mouse) channel activation; Q9QUQ5; HEK293 TRPC4beta/mu-opioid, Fluo4 calcium fluorescence; active compounds read high; B-score at 10 µM; 310,000 tested, 0.49% active; AID 2237;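 active means B-score above 5 SD of library B-scores, and initial fluorescence ratio not above library mean plus 5 SD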;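 further: positive B-score marks a calcium rise read as TRPC4 activation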
# Target sequence (Q9QUQ5 whole entry, looked up): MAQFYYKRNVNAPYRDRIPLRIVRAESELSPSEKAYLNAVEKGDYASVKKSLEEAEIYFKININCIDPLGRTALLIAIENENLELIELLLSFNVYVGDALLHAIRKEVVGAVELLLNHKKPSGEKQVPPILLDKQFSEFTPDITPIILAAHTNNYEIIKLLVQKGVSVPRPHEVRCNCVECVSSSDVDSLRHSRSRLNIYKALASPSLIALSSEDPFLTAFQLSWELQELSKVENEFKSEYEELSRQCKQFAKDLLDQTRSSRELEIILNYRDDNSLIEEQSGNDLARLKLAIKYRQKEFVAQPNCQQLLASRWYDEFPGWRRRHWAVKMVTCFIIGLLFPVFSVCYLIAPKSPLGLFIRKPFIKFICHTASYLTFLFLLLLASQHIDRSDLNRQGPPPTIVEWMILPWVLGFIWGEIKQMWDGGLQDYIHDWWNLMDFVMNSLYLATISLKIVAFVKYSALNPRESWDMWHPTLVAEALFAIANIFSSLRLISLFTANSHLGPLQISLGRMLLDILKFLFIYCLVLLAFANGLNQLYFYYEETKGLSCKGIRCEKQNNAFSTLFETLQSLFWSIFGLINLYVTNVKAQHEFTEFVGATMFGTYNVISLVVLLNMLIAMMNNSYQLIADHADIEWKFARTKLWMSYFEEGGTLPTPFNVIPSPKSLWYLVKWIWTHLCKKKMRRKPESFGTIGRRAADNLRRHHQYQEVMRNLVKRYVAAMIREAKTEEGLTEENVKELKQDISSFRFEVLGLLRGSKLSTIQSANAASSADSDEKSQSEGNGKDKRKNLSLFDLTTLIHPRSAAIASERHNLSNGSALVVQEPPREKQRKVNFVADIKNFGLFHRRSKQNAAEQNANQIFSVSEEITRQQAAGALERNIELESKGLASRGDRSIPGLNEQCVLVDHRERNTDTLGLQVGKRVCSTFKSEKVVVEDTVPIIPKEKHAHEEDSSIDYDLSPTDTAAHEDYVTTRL
#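 Technique: kinetic Fluo4 calcium fluorescence; Test system: TRPC4beta and mu-opioid receptor HEK293 stable cells; Measure: B-scored integrated calcium fluorescence ratio; Benchmarks: low control buffer alone, high control maximal DAMGO; Schedule: 45 min room-temperature Fluo4 loading, 110 s read.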
# TRPC4 block: TRPC4 (mouse) channel inhibition | HEK293 TRPC4beta/mu-opioid, DAMGO-evoked Fluo4 calcium flux; active compounds read low | B-score at 10 µM | 300,000 tested, 0.39% active;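 active means B-score over 3 SD under the library average, no early fluorescence shift, positive overall ratio signal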
#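 Assay system: TRPC4beta/mu-opioid receptor HEK293 cell line; compound dosing: single concentration per test compound; detection: Fluo4 Ca2+ flux fluorescence; evaluation: per-well B score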
# TRPC4 PAM: allosteric potentiators of mouse TRPC4 channel | Q9QUQ5 | HEK293 TRPC4beta/mu-opioid, DAMGO EC20, Fluo-4 Ca2+ flux; active compounds read high | B-score at 10 µM | 310,000 tested, 0.42% active;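 active means B-score of calcium response area above 5 SD of library B-scores, with initial fluorescence ratio within 5 SD of library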
# Kir21 inh: Kir2.1 (mouse) channel inhibition; HEK293-Kir2.1, FluxOR thallium flux fluorescence; active compounds read low; B-score at 10 µM; 310,000 tested, 0.85% active;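 active means fluorescence ratio B-score at or below minus 3 SD of library scores, with starting-brightness B-score within 2 SD, cut at about -4.2 in these data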;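 further: channel flux triggered by added potassium and thallium sulfate stimulus; B-score of peak minus minimum fluorescence over baseline after thallium stimulus; more negative B-score means stronger Kir2.1 block with less thallium influx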
# TRPC6 inhibitor: blocks the mouse TRPC6 cation channel; Q61143; HEK293-TRPC6, membrane potential dye, ACh-evoked depolarization; active compounds read low; B-score at 10 µM; 310,000 tested, 1.1% active; AID 2553;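 active means B-score under library mean minus 3 SD, initial fluorescence not abnormally high, positive integrated signal ratio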;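 further: B-score derived from integrated fluorescence ratio over the kinetic read; more negative B-score means stronger inhibition of depolarization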
# Hits are given with their value; i = inactive. The list is not random: actives were taken first. Their share in the collection is about 2.9%.
SMILES,TRPC6 act,TRPC4 act,TRPC4 block,TRPC4 PAM,Kir21 inh,TRPC6 inhibitor
CN(C)CCCN(C(=O)CCc1ccccc1)c1nc2ccc(Cl)cc2s1,i,i,i,i,i,i
CCCCN(CCCC)/C(N)=N/c1nc(C)cc(C)n1,i,i,-7,i,i,i
CN(C)CCCN(C(=O)c1ccc(S(=O)(=O)N2CCCCCC2)cc1)c1nc2c(F)cccc2s1,i,54,-6,i,i,i
Cc1csc(NC(=O)NCC2CCCC(CNC(=O)Nc3nc(C)cs3)C2)n1 (configuration not stated),i,i,i,i,i,i
CCC(=O)c1c(NC(CC)CO)cc(C)oc1=O (configuration not stated),i,i,i,i,i,i
CC(C)(C)c1ccc(C(=O)NC(=S)NNC(=O)COc2ccccc2)cc1,i,72,-6,i,i,i
CCOc1ccc(-n2cnnn2)cc1S(=O)(=O)NCc1ccccc1,i,i,-7,i,i,i
Cn1c(-c2ccc(F)cc2)cnc1NCc1ccc(F)cc1F,i,i,-6,i,i,i
CCOc1cc(/C=C2\C(=N)N3N=CSC3=NC2=O)ccc1OS(=O)(=O)c1ccccc1,i,i,-6,i,-4.96,i
Cc1cc(C)c(OCCCNCc2ccccc2)c(Br)c1,i,i,i,i,-16,i
NC1=NC[C@H](c2ccccc2)N1CCCCC1CCCCC1,i,i,i,i,-6.7,i
CCOc1cc(S(=O)(=O)NCc2ccccc2)c(OCC)cc1-n1cnnn1,i,i,i,i,i,i
Cc1ccc(C(C(=O)NC2CCCCC2)N(C(=O)Cc2c[nH]c3ccccc23)c2ccccc2C)o1 (configuration not stated),i,i,i,i,i,i
FC(F)(F)c1ccc(Cl)c(-n2c(Cc3cccs3)n[nH]c2=S)c1,i,i,i,i,i,i
COC(=O)c1c(N2C(=O)CC(Sc3ccccc3C(=O)O)C2=O)sc2c1CCCC2 (configuration not stated),i,i,i,i,i,i
COc1ccc(CCNC(=O)C2(c3ccccc3)CC2)cc1,i,i,i,i,-4.6,i
OCCC1CN(Cc2cn[nH]c2C2CCCCC2)CCN1C1CCCCC1 (configuration not stated),i,i,i,i,i,i
CCOC(=O)c1sc2nc3c(SCC(=O)O)cc(C(=O)c4cc(F)ccc4O)cn3c(=O)c2c1C,i,i,i,i,i,i
CN(Cc1ccccc1)C(=O)C1CCCN(Cc2ccc(Cl)cc2)C1 (configuration not stated),i,i,i,i,-4.2,i
Cc1cc(C)c(C)c(OCCOCCNCc2ccccc2)c1,i,i,i,i,-9.1,i
C/C(=N/NC(=O)C1CCCC1)c1ccc(NC(=O)C(F)(F)F)cc1,i,i,i,i,i,i
CCCCN(CC)CCCNC(=O)CN1C(=O)CSc2ccc(S(=O)(=O)N3CCOCC3)cc21,i,55,i,i,i,i
Cc1cc2ncn(CCOc3ccccc3C#N)c2cc1C,i,i,i,i,i,i
OC(CNCCC(c1ccccc1)c1ccccc1)COc1ccccc1 (configuration not stated),i,i,i,i,-6.5,i
O=C(Cc1ccccc1)NNc1c2ccccc2nc2ccccc12,i,i,i,i,i,i
SMILES,TRPC6 act,TRPC4 act,TRPC4 block,TRPC4 PAM,Kir21 inh,TRPC6 inhibitor
CCCCN(CC)CCNC(=O)CN1C(=O)COc2ccc(S(=O)(=O)N3CCCC3)cc21,i,i,i,i,i,i
C=CCNCC(=O)N1N=C(c2ccc3ccccc3c2)CC1c1ccc(OC)cc1 (configuration not stated),i,i,i,i,-4.32,i
CCOc1cc(/C=C2\C(=N)N3N=C(C)SC3=NC2=O)ccc1OCCOc1cccc(OC)c1,i,i,i,i,i,i
O=c1c2cccc3c2c(nn1CN1CCOCC1)-c1ccccc1-3,i,i,i,i,i,i
C/C(=N\Nc1cc(N2CCOCC2)ncn1)c1ccc(O)cc1,i,i,i,i,i,i
O=C(NCCN1CCOCC1)c1ccc2c(c1)N(Cc1ccc(F)cc1)C(=O)CS2,i,i,-7,i,i,i
OC1(c2cccs2)CN(c2ccc(Cl)cc2)C2=[N+]1CCCC2 (configuration not stated),i,i,-6,i,i,i
CCn1cc(SCC(=O)NCc2ccc3c(c2)OCO3)c2ccccc21,i,i,i,i,-4.7,i
C=CCN(c1nc(C)cc(OC)n1)S(=O)(=O)c1ccccc1,i,i,i,i,-7.94,i
O=C(NC(=S)NNC(=O)c1ccco1)c1ccc(Br)cc1,i,121,-8,i,i,i
CCOc1ccccc1NC(=O)c1ccccc1-c1nc(-c2ccccc2)no1,i,i,i,i,i,i
Cc1cc(C)n2[nH]c(=O)c(N=Nc3cccc(C(F)(F)F)c3)c2n1,i,i,i,i,i,i
CCOc1ccc(-c2c(C(=O)N/N=C/c3ccc(OC(C)C)cc3)nnn2-c2nonc2N)cc1,i,i,i,i,i,i
COC(=O)CCS(=O)(=O)c1nc(-c2ccccc2)cc(C(F)(F)F)n1,i,i,i,i,-4.6,i
COC(=O)CSc1nc2ccccn2c(=O)c1C=O,i,i,-6,i,i,i
Cc1nc2c(C(=O)NCc3ccco3)cnn2c(C)c1Cc1ccc(F)cc1Cl,i,i,i,i,i,i
O=C(Nc1ccc(Cl)cc1)N1CCCN(Cc2ccc(F)cc2)C1,i,i,i,i,-4.5,i
CS(=O)(=O)N(CC(=O)N1CCc2ccccc2C1)c1cccc(F)c1,i,i,i,i,-4.2,i
Cc1ccc(CN2CCN(Cc3c(C)nn(-c4ccc(F)cc4)c3C)CC2CCO)o1 (configuration not stated),i,i,i,i,i,i
c1ccc(-c2csc3nnc(SCc4ccc5c(c4)OCCO5)n23)cc1,i,i,i,i,-5.2,i
O=C1c2ccccc2C2(c3cc(C(F)(F)F)cc(C(F)(F)F)c3)NCCN12 (configuration not stated),i,i,-6,i,i,i
CCN1CCCC1CNCc1cccc(OC)c1OCc1ccc(F)cc1 (configuration not stated),i,58,i,i,i,i
COc1ccc(C(C(=O)NC(C)(C)C)N(C(=O)CCC(=O)Nc2cc(C)on2)c2ccccc2F)cc1 (configuration not stated),i,i,i,i,i,i
CNC(=S)N1CCC(NC(=O)C(Cc2ccccc2)NC(C)=O)CC1 (configuration not stated),i,i,i,i,i,i
CN(C)CCOC(=O)C12CC3(C)CC(C)(CC(C)(C3)C1)C2,i,46,i,i,i,i
COc1ccc(CNCc2ccc(C)cc2)c(OC)c1,i,i,i,i,i,i
CCOC(=O)c1oc2ccc(OC)cc2c1NC(=O)CN1CCN(C)CC1,i,88,i,i,i,i
CCc1nn(CC(=O)Nc2ccc(Br)c(C)c2)c(=N)s1,i,i,i,i,i,i
